The record followed here is ChEMBL document CHEMBL1154304, “Triterpenoids and flavonoids from celery (Apium graveolens)” (J Nat Prod, 2009).

A word on the IC50: it is the concentration at which inhibition is half-maximal.

For the experiment, the system named is RAW264.7. Description: Antiinflammatory activity against mouse RAW264.7 cells assessed as inhibition of LPS-induced nitrite accumulation after 24 hrs by Griess reagent method. The conditions noted are these: RAW264.7, 24 h. The class given is functional, cell-based. The procedure, abridged: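 RAW 264.7 mouse macrophages in RPMI 1640 with 10% heat-inactivated FBS, penicillin/streptomycin, seeded at 1×10^5 cells/well, adhered 2 h at 37 °C, 5% CO₂. LPS 1 μg/mL for 24 h with or without compounds in DMSO (0.2% v/v final). Nitrite in supernatant read with Griess reagent against sodium nitrite standards (0–100 μM). Inhibition is relative to LPS-only and untreated wells. MTT viability check run in parallel. Triplicate, mean ± SD of three experiments.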
A general note: Nitrite, measured by Griess reagent, commonly stands in for NO production.
For `COc1cc(-c2cc(=O)c3c(O)cc(O)cc3o2)ccc1O` [CHRYSOERIOL], the half-maximal inhibitory concentration (IC50) is 14.2 µM.

With `O=c1cc(-c2ccc(O)cc2)oc2cc(O[C@@H]3O[C@H](CO)[C@@H](O)[C@H](O)[C@H]3O)cc(O)c12` [APIGETRIN], the half-maximal inhibitory concentration (IC50) is more than 20 µM.

Regarding `C[C@H]1[C@H](C)C(=O)C[C@]2(C)C[C@H](O)[C@]3(C)C(=CC(=O)[C@@H]4[C@@]5(C)C[C@H](O[C@@H]6O[C@H](CO)[C@@H](O)[C@H](O)[C@H]6O)[C@H](O)C(C)(C)[C@@H]5CC[C@]43C)[C@H]12`, the 50% inhibitory concentration (IC50) was more than 20 µM.

Regarding `O=c1c(O)c(-c2ccc(O)c(O)c2)oc2cc(O)cc(O)c12` [QUERCETIN], the IC50 is 11.4 µM.

For the compound `O=C1C[C@@H](c2ccc(O)cc2)Oc2cc(O[C@@H]3O[C@H](CO)[C@@H](O)[C@H](O)[C@H]3O[C@@H]3OC[C@](O)(CO)[C@H]3O)cc(O)c21`, the IC50 was more than 20 µM.

With `O=c1cc(-c2ccc(O)c(O)c2)oc2cc(O[C@@H]3O[C@H](CO)[C@@H](O)[C@H](O)[C@H]3O)cc(O)c12` [GALUTEOLIN], the IC50 was more than 20 µM.

As for `COc1cc(/C=C/C(=O)OC[C@@]2(O)CO[C@@H](O[C@H]3[C@H](Oc4cc(O)c5c(=O)cc(-c6ccc(O)cc6)oc5c4)O[C@H](CO)[C@@H](O)[C@@H]3O)[C@@H]2O)ccc1O`, the IC50 was more than 20 µM.

As for `O=c1cc(-c2ccc(O)c(O)c2)oc2cc(O)cc(O)c12` [LUTEOLIN], the IC50 turned out to be 7.5 µM.

As to `COc1cc(/C=C/C(=O)OC[C@@]2(O)CO[C@@H](O[C@H]3[C@H](Oc4cc(O)c5c(=O)cc(-c6ccc(O)c(O)c6)oc5c4)O[C@H](CO)[C@@H](O)[C@@H]3O)[C@@H]2O)ccc1O`, the IC50 was more than 20 µM.

Regarding `COc1cc(/C=C/C(=O)OC[C@@]2(O)CO[C@@H](O[C@H]3[C@H](Oc4cc(O)c5c(=O)cc(-c6ccc(O)c(OC)c6)oc5c4)O[C@H](CO)[C@@H](O)[C@@H]3O)[C@@H]2O)ccc1O`, the IC50 is more than 20 µM.

On to `O=c1cc(-c2ccc(O)cc2)oc2cc(O)cc(O)c12` [APIGENIN], for which the 50% inhibitory concentration (IC50) stood at 6.7 µM.

As for `O=c1cc(-c2ccc(O)cc2)oc2cc(O[C@@H]3O[C@H](CO)[C@@H](O)[C@H](O)[C@H]3O[C@@H]3OC[C@](O)(CO)[C@H]3O)cc(O)c12` [APIIN], the half-inhibitory concentration (IC50) was more than 20 µM.

For `CC1(C)C[C@H]2C3=CC(=O)[C@@H]4[C@@]5(C)CC[C@H](O)[C@](C)(CO[C@@H]6O[C@H](CO)[C@@H](O)[C@H](O)[C@H]6O)[C@@H]5CC[C@@]4(C)[C@]3(C)[C@@H](O)C[C@@]2(C)CC1=O`, the IC50 is more than 20 µM.

`COc1cc(-c2cc(=O)c3c(O)cc(O[C@@H]4O[C@H](CO)[C@@H](O)[C@H](O)[C@H]4O)cc3o2)ccc1O`: the IC50 was more than 20 µM.

As for `COc1cc(/C=C/C(=O)CC(=O)/C=C/c2ccc(O)c(OC)c2)ccc1O` [CURCUMIN], the concentration for half-maximal inhibition (IC50) was 8.3 µM.

For the compound `C[C@H]1[C@H](C)C(=O)C[C@]2(C)C[C@H](O)[C@]3(C)C(=CC(=O)[C@@H]4[C@@]5(C)CC[C@H](O)[C@](C)(CO[C@@H]6O[C@H](CO)[C@@H](O)[C@H](O)[C@H]6O)[C@@H]5CC[C@]43C)[C@H]12`, the half-inhibitory concentration (IC50) is more than 20 µM.
